TRPC4 block – inhibitors of mouse TRPC4 channel; Q9QUQ5; HEK293 TRPC4beta/mu-opioid, DAMGO-evoked Fluo4 calcium flux; hits give low values; B-score at 10 µM; actives 0.39% (n = 300,000); AID 2247;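 active = B-score over 3 SD under the library average, no early fluorescence shift, positive overall ratio signal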
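Test system – stable TRPC4beta/mu-opioid receptor HEK293 cells · Probe or stimulus – DAMGO, a submaximal dose followed by a maximal one · Dosing – one concentration per compound · Signal – Fluo4 calcium fluorescence by kinetic imaging, 5 s 1 Hz baseline · Evaluation – per-well B score of integrated baseline-normalized Fluo4 ratio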
TRPC6 inh – blocks the mouse TRPC6 cation channel. Q61143. HEK293-TRPC6, membrane potential dye, ACh-evoked depolarization; hits give low values. B-score at 10 µM. actives 1.1% (n = 310,000);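 active = B-score under library mean minus 3 SD, initial fluorescence not abnormally high, positive integrated signal ratio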;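 also: B-score derived from integrated fluorescence ratio over the kinetic read; more negative B-score means stronger inhibition of depolarization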
Platelet DG rel – platelet dense granule release activity; actives 0.22% (n = 300,000); inhibition, %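 (compounds screened at 7.5 µM in platelet-rich plasma)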; human platelet-rich plasma, SFLLRN dense granule ATP release, luminescence;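 active = mean replicate score, as percent of positive control, at or above 50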
TRPC4 PAM – allosteric potentiators of mouse TRPC4 channel. B-score at 10 µM. actives 0.42% (n = 310,000). HEK293 TRPC4beta/mu-opioid, DAMGO EC20, Fluo-4 Ca2+ flux; hits give high values. Q9QUQ5;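 active = B-score of calcium response area above 5 SD of library B-scores, with initial fluorescence ratio within 5 SD of library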;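 also: B-score of integrated fluorescence ratio over time as area under calcium response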
TRPC6 act – activators of mouse TRPC6 channel; Q61143; actives 0.13% (n = 310,000); HEK293-TRPC6 membrane potential dye fluorescence; hits give high values; B-score at 10 µM;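 active = B-score of the integrated fluorescence ratio above library mean plus 3 SD, and starting fluorescence ratio within library mean plus 5 SD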;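 also: higher score means more depolarization so channel activation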
TRPC4 agonist – opens the mouse TRPC4 cation channel; Q9QUQ5; HEK293 TRPC4beta/mu-opioid, Fluo4 calcium fluorescence; hits give high values; B-score at 10 µM; actives 0.49% (n = 310,000);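 active = B-score above 5 SD of library B-scores, and initial fluorescence ratio not above library mean plus 5 SD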;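 also: positive B-score marks a calcium rise read as TRPC4 activation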
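System – HEK293 cells stably co-expressing mouse TRPC4beta and mu-opioid receptor · Signal – Fluo4 calcium-sensitive dye fluorescence, kinetic, 1 Hz baseline · Benchmarks – buffer (low) and maximal DAMGO (high) · Read-out – B score of integrated fluorescence ratio per well · Incubation – dye loading 45 min room temperature, 110 s kinetic read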
Starred values were filed as active, the others as inactive; i = inactive; ? = inconclusive; · = no result shown; ! = not confirmed by another sample. The list is not random: actives were taken first. Their share in the collection is about 2.5%.

SMILES	TRPC4 block	TRPC6 inh	Platelet DG rel	TRPC4 PAM	TRPC6 act	TRPC4 agonist
Fc1ccc(NC(=S)NCCc2ccccn2)cc1	i	i	-8	i	i	213*
Cc1cccc(N/N=C(\C(N)=O)C2=NC(C)(C)Cc3ccccc32)c1	i	i	10	14*	i	i
O=c1[nH]snc1N1CCOCC1	i	i	0	i	i	i
CCCCCCCc1c(O)nc(SCCN(C)C)[nH]c1=O	i	i	7	10*	i	81*
Clc1ccc(COc2ccccc2CNCc2cccnc2)cc1	-6*	i	-3	i	i	i
CC(=O)Nc1ccc(Nc2nc(C)nc3c2oc2ccccc23)cc1	i	i	-1	i	i	i
O=C(CCCSc1nc2ccccc2[nH]1)NCc1ccccc1Cl	-8*	i	33	i	i	i
O=C(CNC(=O)c1nc[nH]c1C(=O)NCc1ccccc1)OCc1ccccc1	i	i	-3	i	i	i
O=[N+]([O-])c1ccc(S(=O)(=O)Nc2nc3ccccc3nc2Nc2ccccc2)cc1	i	i	5	i	i	i
Cc1nc2sccn2c(=O)c1S(=O)(=O)NCc1ccccc1	i	i	2	i	i	i
CCCCCCCn1c2c(c(=N)c3c1CCC3)CCCC2	i	-6*	1	i	i	i
C(=N\c1nc2ccccc2[nH]1)/c1cccs1	i	i	?	i	i	54*
CCN1/C(=C\c2ccc3cc(C)ccc3[n+]2CC)Sc2cc(C)c(C)cc21	i	i	-2	29*	i	131*
O=C1CN(S(=O)(=O)c2cccc(Cl)c2Cl)c2ccccc2N1	i	i	-1	i	i	i
O=[N+]([O-])c1ccccc1CNC1CCCc2ccccc21 (configuration not stated)	-6*	i	-1	i	i	i
O=C(O)c1cccc(-c2ccc(/C=N/Nc3ccc([N+](=O)[O-])cc3)o2)c1	i	i	7	i	i	i
CCOC(=O)c1cnc2ccc(OC)cc2c1NCc1ccccc1	i	i	12	i	i	i
CCN1/C(=C/c2ccc3cccc(C)c3[n+]2CC)Sc2ccccc21	-6*	i	-5	15*	i	335*
Cc1ccc(-n2cc(CNC(C)c3cnn(C)c3)c(-c3ccc(F)cc3)n2)cc1 (configuration not stated)	i	i	-5	i	i	233*
CCN1CCN(S(=O)(=O)c2ccc(Cl)c(C(=O)Nc3nnc(C)s3)c2)CC1	i	i	-3	i	i	50*
CCOC(=O)C1(CCOc2ccccc2)CCN(CCCn2cccn2)CC1	i	i	-1	i	i	i
CCCCN(CC)CCNC(=S)Nc1ccc2nc(N3CCN(C)CC3)cc(C)c2c1	i	i	-9	i	i	66*
Cc1ccc(-c2cc(-c3n[nH]c(=S)n3C)c3ccccc3n2)cc1	i	i	-9	12*	i	i
CCN1CCN(c2ccc(S(=O)(=O)N3CCCCC3)cc2NC(=O)COc2ccc(Cl)cc2)CC1	i	i	11	i	i	i
CC(C)(C)CC(C)(C)NCC(O)COc1ccc2c(c1)CCC2 (configuration not stated)	-6*	i	5	i	i	i
SMILES	TRPC4 block	TRPC6 inh	Platelet DG rel	TRPC4 PAM	TRPC6 act	TRPC4 agonist
O=C(CSc1nnc(CNC(=O)c2c(F)cccc2F)o1)NCc1ccccc1Cl	i	i	-21	i	i	i
O=C(c1ccccc1)n1c(=O)c(F)cn(COCCBr)c1=O	i	i	-3	i	i	i
C[C@H](NC(=O)N1CCn2c1nc1ccccc12)C(=O)NCC1CCCO1 (some centres not stated)	i	i	-40	i	i	i
CCN(CC)C(=O)c1cc2sc3ccccc3c2s1	i	i	6	i	i	i
Cc1cccc(NC(=S)NC2CC3CCCC(C2)N3Cc2ccccc2)c1C (configuration not stated)	i	i	23	i	i	65*
CCOC(=O)c1c(N)n(-c2ccc(N)cc2)c2nc3ccccc3nc12	i	i	-5	i	i	i
O=C1c2ccccc2-c2nnc(-c3ccccc3)cc21	i	i	24	i	i	i
Cc1ccsc1C(=O)N/N=C/c1ccc2c(c1)OCO2	i	i	66*	i	i	i
Cc1cc(C)c(S(=O)(=O)N2CCCC(C(=O)NCc3cccnc3)C2)c(C)c1 (configuration not stated)	i	i	-4	i	i	i
COc1ccccc1-c1cc(C(=O)N2CCN(c3ccccc3OC)CC2)no1	-6*	i	4	i	i	i
CC(C)(C)C(=O)O/N=C(\N)c1ccc(-c2csnn2)cc1	i	i	-2	i	i	i
COC(=O)c1cc(NS(=O)(=O)c2ccc(NC(C)=O)cc2)cc(C(=O)OC)c1	i	i	-3	i	i	i
CCn1c(CCNC(=O)c2cccs2)n[nH]c1=S	i	i	1	i	i	i
O=C(COc1ccc(/C=N/NC(=O)c2ccncc2)cc1)Nc1ccc([N+](=O)[O-])cc1	i	i	10	i	i	i
CN1CCN(C(=O)CSc2nc(-c3ccco3)cc(C(F)(F)F)n2)CC1	i	i	2	i	i	i
CCOc1ccc(S(=O)(=O)N2CCC(C(=O)NCc3ccncc3)CC2)cc1	i	i	1	i	i	i
COc1ccc(C(=O)NC(=S)NNC(=O)c2cccc(C)c2)cc1	i	i	27	i	i	214*
Cc1cc(C)nc(/N=C(\N)Nc2ccc(OCc3ccccc3)cc2)n1	i	i	-5	i	i	61*
CC(=O)c1cn(C2OC(CO)C3OC(C)(C)OC32)c(=O)n(C)c1=O (configuration not stated)	i	i	2	i	i	i
